Measured values: publication PMC6035748 (Journal of biomedical materials research. Part A, 2018)
Ends that are not written are not given here.

What was measured:
integrin αvβ3 = integrin αvβ3 (Homo sapiens, UniProt P05106+P06756); assay: Bio-layer interferometry; type: binding
Method in brief: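 Biotinylated test peptide, 25 μM stock in 5% DMSO/95% water, diluted 100-fold in 0.05% Tween 20 in 1X PBS. The peptide was loaded onto streptavidin biosensors for 300 s, with 60 s buffer-only steps on either side. Association ran 600 s against human recombinant integrin αvβ3 at 10–300 nM in the same buffer. kon and koff were fitted to a single-binding-site association model.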

MDA-MB-231 tumors = assay: Biodistribution in orthotopic MDA-MB-231 xenograft mouse model; type: in vivo; conditions: AXT050-IRD800 intravenous, organs harvested 24 h post injection

Chain of integrin αvβ3 (P06756 31-992 limits assumed): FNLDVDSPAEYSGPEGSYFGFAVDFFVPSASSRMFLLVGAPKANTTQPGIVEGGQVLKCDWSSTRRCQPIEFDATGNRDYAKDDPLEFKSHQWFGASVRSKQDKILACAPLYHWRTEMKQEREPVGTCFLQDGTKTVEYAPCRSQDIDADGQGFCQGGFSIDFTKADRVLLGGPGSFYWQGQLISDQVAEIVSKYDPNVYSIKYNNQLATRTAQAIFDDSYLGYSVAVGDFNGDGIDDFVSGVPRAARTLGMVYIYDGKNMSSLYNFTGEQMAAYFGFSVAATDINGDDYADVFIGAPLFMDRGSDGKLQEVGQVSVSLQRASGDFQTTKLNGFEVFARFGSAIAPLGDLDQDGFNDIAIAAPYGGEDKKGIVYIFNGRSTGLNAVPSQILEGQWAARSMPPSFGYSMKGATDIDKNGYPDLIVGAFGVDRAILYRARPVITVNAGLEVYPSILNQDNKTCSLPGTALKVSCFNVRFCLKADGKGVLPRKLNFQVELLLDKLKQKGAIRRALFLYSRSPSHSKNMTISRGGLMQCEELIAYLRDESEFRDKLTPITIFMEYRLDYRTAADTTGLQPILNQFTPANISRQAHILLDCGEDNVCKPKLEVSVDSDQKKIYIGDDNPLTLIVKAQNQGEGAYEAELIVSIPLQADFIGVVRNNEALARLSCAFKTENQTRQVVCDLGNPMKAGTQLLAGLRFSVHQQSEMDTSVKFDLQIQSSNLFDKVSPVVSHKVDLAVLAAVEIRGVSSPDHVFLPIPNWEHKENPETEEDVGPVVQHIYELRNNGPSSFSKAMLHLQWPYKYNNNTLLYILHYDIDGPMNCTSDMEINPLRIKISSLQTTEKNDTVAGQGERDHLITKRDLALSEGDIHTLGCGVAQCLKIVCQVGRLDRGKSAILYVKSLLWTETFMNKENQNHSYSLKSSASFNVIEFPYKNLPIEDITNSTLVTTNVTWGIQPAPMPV
Chain of integrin αvβ3 (P05106 27-718 limits assumed): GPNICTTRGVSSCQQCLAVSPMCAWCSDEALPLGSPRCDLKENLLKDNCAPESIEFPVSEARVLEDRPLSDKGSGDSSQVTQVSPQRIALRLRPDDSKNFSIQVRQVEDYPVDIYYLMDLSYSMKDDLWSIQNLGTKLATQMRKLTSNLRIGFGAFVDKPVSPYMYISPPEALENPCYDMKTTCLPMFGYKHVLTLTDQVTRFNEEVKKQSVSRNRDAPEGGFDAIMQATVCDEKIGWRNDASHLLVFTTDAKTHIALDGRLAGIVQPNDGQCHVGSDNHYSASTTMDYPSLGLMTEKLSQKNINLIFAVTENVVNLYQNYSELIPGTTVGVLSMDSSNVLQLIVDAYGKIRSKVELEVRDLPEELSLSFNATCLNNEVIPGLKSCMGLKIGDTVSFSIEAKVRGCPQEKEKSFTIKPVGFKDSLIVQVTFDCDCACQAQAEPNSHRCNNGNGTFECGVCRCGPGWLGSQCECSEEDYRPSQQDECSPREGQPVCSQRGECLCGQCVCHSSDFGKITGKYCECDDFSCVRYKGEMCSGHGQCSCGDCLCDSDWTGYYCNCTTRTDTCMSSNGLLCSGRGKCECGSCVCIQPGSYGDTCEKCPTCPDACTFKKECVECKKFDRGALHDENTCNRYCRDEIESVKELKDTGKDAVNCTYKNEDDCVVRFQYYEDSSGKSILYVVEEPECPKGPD

With LRRFSTAPFAFIDINDVINF [AXT050] the koff (integrin αvβ3) was 0.0032 s⁻¹ and the “organ with highest detection / main route of clearance” value (MDA-MB-231 tumors) was “highest level of its detection in the kidneys”.
